Screening data as filed in PubChem BioAssay.
In the library only some 2.3% were active in any assay of this set; here they are far more common.
GSTO1 inh – counter-screen for RBBP9 inhibitors: inhibitors of human GSTO1. inhibition, % at 5.96 µM. recombinant GSTO1, activity-based probe fluorescence polarization. P78417. 300,000 tested, 1.1% active. AID 1974;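 active = inhibition above the campaign mean inhibition plus 3 SD, cut at about 35% in these data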;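 note: 0% = GSTO1-1 with DMSO and 100% = wells lacking GSTO1-1 enzyme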
Target sequence (P78417 whole entry, looked up): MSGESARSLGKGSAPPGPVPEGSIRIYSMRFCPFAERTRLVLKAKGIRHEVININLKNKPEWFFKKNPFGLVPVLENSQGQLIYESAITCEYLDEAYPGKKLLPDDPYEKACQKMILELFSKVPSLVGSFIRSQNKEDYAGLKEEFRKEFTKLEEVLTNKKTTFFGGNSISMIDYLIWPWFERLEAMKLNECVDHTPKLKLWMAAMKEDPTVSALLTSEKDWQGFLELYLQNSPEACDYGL
PRMT1 FP inh – PRMT1 (human) inhibition, primary screen | Q99873 | recombinant PRMT1, activity-based probe fluorescence polarization | inhibition, % at 2.79 µM | 370,000 tested, 1.3% active;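 active = inhibition above about 21% made by adding two undisclosed values, limit read from the data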
Target sequence (Q99873 whole entry, looked up): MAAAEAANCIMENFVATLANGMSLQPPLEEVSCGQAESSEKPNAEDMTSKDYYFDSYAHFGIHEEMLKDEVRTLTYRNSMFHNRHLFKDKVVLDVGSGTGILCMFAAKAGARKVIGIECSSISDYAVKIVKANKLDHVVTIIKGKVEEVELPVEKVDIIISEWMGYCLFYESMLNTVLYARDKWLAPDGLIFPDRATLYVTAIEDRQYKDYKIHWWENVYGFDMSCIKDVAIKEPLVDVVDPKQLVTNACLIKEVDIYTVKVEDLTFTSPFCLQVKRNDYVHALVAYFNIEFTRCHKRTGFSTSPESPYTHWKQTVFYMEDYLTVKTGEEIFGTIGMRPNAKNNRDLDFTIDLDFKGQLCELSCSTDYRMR
RBBP9 inhibitor – blocks human serine hydrolase RBBP9; O75884; recombinant RBBP9, FP-Rh probe fluorescence polarization; inhibition, % at 7.94 µM; 220,000 tested, 0.2% active; AID 1515;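 active = inhibition above the campaign mean of all tested compounds plus 3 SD, cut at about 14% in these data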;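 note: plate controls were DMSO wells with RBBP9 for no effect and wells lacking RBBP9 protein for full effect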
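Test system: recombinant human RBBP9; Timing: 30 min then 45 min, 25 °C; Detection: fluorescence polarization; Control set: RBBP9 with DMSO as uninhibited control, no-protein wells as full inhibition; Compound dosing: one concentration, 7.94 µM nominal, 0.794% DMSO; Probe or stimulus: FP-Rh activity-based probe, 375 nM before mixing.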
PME-1 inh – blocks human protein phosphatase methylesterase 1; inhibition, % at 5.9 µM; 320,000 tested, 0.53% active; Q9Y570; recombinant PME-1, FP-Rh probe fluorescence polarization;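 active = inhibition above the campaign mean of all compounds plus 3 SD, cut at about 26% in these data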;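 note: competitive labeling of PME-1 active site by serine hydrolase directed probe; 0% = PME-1 with DMSO and 100% = wells lacking PME-1 enzyme; inhibitors block probe labeling so polarization falls and inhibition rises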
Fam108B counter – counter-screen for RBBP9 inhibitors: inhibitors of mouse Fam108B. recombinant Fam108B, FP-Rh probe fluorescence polarization. inhibition, % at 9.51 µM. 300,000 tested, 0.33% active. AID 1947;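 active = inhibition above the screen mean inhibition plus 3 SD, computed separately per campaign, cut at about 18% in these data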;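 note: inhibitors lower polarization as less probe binds the enzyme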
PAD4 inh – blocks human protein arginine deiminase 4; Q9UM07; recombinant PAD4, RCA probe fluorescence polarization; inhibition, % at 6.36 µM; 330,000 tested, 0.41% active; AID 485272;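 active = percent inhibition above a cutoff equal to the mean of all tested compounds plus 3 SD, cut at about 15% in these data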;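 note: 0% = PAD4 with RCA probe and DMSO and 100% = probe without PAD4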
PRMT1 inh conf – confirmation of human PRMT1 inhibitors | shares compounds with PRMT1 FP inh | recombinant His-PRMT1, activity-based probe fluorescence polarization | inhibition, % at 2.79 µM | 3,300 tested, 42% active | AID 687036;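 active = mean inhibition across replicates above the hit cutoff derived for the earlier primary screen, cut at about 22% in these data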
Starred values were filed as active, the others as inactive; · = no result given.

SMILES	GSTO1 inh	PRMT1 FP inh	RBBP9 inhibitor	PME-1 inh	Fam108B counter	PAD4 inh	PRMT1 inh conf
Cc1ccc2[nH]c(C)c(CC(=O)NCc3ccccc3)c2c1	6	1	·	6	2	-5	·
CC(=O)N1C=Cc2c(c(C)c3c([nH]c4ccccc43)c2C)C1	·	·	4	·	·	·	·
O=S(=O)(Nn1c(O)c(C=C2N=c3ccccc3=N2)sc1=S)c1ccccc1	-8	17	-5	0	9	-6	·
O=C(COc1ccc(S(=O)(=O)N2CCOCC2)cc1)N1CCCCCC1	-5	-1	-1	-6	2	-2	·
COCc1cc(C)c(C#N)c(=S)[nH]1	17	·	0	3	0	5	·
O=C1CCC(=O)N1c1ccc(CSc2nc3ccccc3[nH]2)cc1	-1	33*	-9	-7	1	-1	28*
O=c1c2ccccc2sn1-c1ccc(S(=O)(=O)N2CCCCC2)cc1	-6	43*	-6	3	1	6	63*
O=C1CN(c2ccccc2F)C(=O)CN1c1ccccc1F	1	-1	-6	-7	1	-1	·
CCOC(=O)c1ccc(NC(=S)N2CCN(S(C)(=O)=O)CC2)cc1	4	-3	5	-7	6	1	·
Cc1cccc(N2CCN(C(=O)CN3CCOc4ccccc43)CC2C)c1 (stereo not drawn)	8	6	-9	-3	0	0	·
Cc1c(OCC(=O)N(C)C)ccc2c3c(c(=O)oc12)CCCCC3	-4	-3	3	-7	-6	11	·
Cc1ccc(Nc2c(-c3ccc(C)o3)nc3cnccn23)cc1	9	58*	6	5	-3	2	10
O=C1C=C(NNC(=O)c2ccncc2)CC(c2ccccc2)C1 (stereo not drawn)	9	63*	-7	-7	-3	0	2
COc1ccc(N2C(=O)CC(NCCNc3ccc([N+](=O)[O-])cn3)C2=O)cc1 (stereo not drawn)	-2	36*	-3	6	3	3	8
O=C(CN1CC[n+]2c(-c3cccs3)csc21)c1ccc(Br)cc1	7	25*	-2	-5	3	7	42*
O=C(O)CC1(CC(=O)NCc2cccc(Cl)c2)CCCCC1	-1	1	·	2	-5	-3	·
COC(=O)C1C(c2ccccc2)C(C(=O)O)C1c1ccccc1 (stereo not drawn)	7	-3	2	-6	1	-2	·
CN(C)Cc1ccccc1C(O)(c1ccccc1)c1ccccc1	-3	1	·	0	1	0	·
O=C(CNC(=O)C12CC3CC(CC(C3)C1)C2)N1CCCC(C(F)(F)F)C1 (stereo not drawn)	·	2	·	·	·	·	·
Cc1nc(SCC(=O)c2cccc([N+](=O)[O-])c2)n[nH]1	-7	30*	-5	-3	-3	-1	7
c1ccc(Cn2nnnc2C(c2ccncc2)N2CCOCC2)cc1 (stereo not drawn)	1	0	-1	-4	2	1	·
O=C(CCNc1ccc(F)cc1)c1cccc([N+](=O)[O-])c1	15	32*	-6	3	-1	0	39*
COC(=O)c1ccccc1NC(=O)COC(=O)CSCC(=O)N1CCOCC1	-2	-2	5	-2	0	-2	·
CCN(CC)c1ccc(-c2nn3c(-c4ccc(C(C)(C)C)cc4)nnc3s2)cc1	·	5	·	·	·	·	·
COc1ccccc1N1C(=O)c2cccc3c(N(C)CCO)ccc(c23)C1=O	6	66*	·	-1	3	6	47*
SMILES	GSTO1 inh	PRMT1 FP inh	RBBP9 inhibitor	PME-1 inh	Fam108B counter	PAD4 inh	PRMT1 inh conf
COC(=O)CCC(=O)OC1(C)C(=O)C=C2C=C(C3CC3)N(CCN3CCOCC3)C=C2C1=O (stereo not drawn)	29	4	·	0	0	-2	·
Oc1c(N=Nc2ccccc2)sc2ccccc12	-16	7	-10	-10	-2	-19	·
Cc1ccc(S(=O)(=O)Nc2ccccc2C(C(=O)OC(C)(C)C)C(=O)OC(C)(C)C)cc1	·	1	·	·	·	·	·
COc1ccc(NS(=O)(=O)c2ccc(N3CCCC3)c(NC(=S)Nc3ccc(SC(F)F)cc3)c2)cc1	2	29*	-6	10	3	-4	3
C/C(=N\NC(=O)c1cc(-c2ccc(Cl)s2)[nH]n1)c1ccncc1	-4	-1	·	-39	-5	-1	·
COc1ccc(CNC(=O)C2Cc3cc(S(=O)(=O)N4CCCC4)ccc3N2C(C)=O)c(OC)c1 (stereo not drawn)	-3	3	·	3	-3	-5	·
CCOC(=O)c1ccc(NC(=S)N2CCSC2c2c(F)cc(F)cc2F)cc1 (stereo not drawn)	-11	89*	-3	-13	-14	0	-1
COc1cc(C(c2nnnn2C(C)(C)C)N2CCN(c3nc4ccccc4s3)CC2)ccc1O (stereo not drawn)	-4	44*	-8	-3	1	5	31*
Cc1ccc(NC(=O)Cn2sc3nc(C)cc(C)c3c2=O)c(Cl)c1	10	79*	-3	-13	0	0	88*
Cc1cc(N=Cc2c(O)n(-c3ccc(C)c(C)c3)c(=O)c3ccccc23)no1	·	3	-6	·	·	·	·
CC[n+]1c(/C=C2/C=C(C)CC(C)(C)C2)sc2ccc(OC)cc21	-7	36*	-8	-27	-10	-21	1
CC[n+]1c(/C=C2\C=C(C)CC(C)(C)C2)sc2ccccc21	14	44*	-9	-3	5	-3	16
Cc1ccc(S(=O)(=O)N2CCOCC2)cc1N/N=C(\C#N)c1nc2ccccc2[nH]1	-10	1	0	-3	-13	-5	·
CCOc1ccc(C(=O)NC2C(=O)N3C(C(=O)O)=C(COC(C)=O)CSC23)cc1OCC (stereo not drawn)	·	27*	·	·	·	·	9
NS(=O)(=O)c1ccc(CCNC2CC(=O)N(Cc3ccccc3)C2=O)cc1 (stereo not drawn)	5	63*	-6	0	-2	0	9
COC(=O)[C@]12CCCCC=C1N(Cc1ccc(OC)cc1)C(=O)[C@@H]2CC(=O)N1CCCCC1	·	1	·	·	·	·	·
O=C(CN1CCCCCC1)NC(c1ccccc1)c1ccccc1	14	-1	·	5	-6	1	·
Brc1ccc(N=Cc2ccccn2)cc1	1	0	-1	4	-4	-1	·
COc1ccc(C2C(C(C)=O)=C(O)C(=O)N2c2ccc(C)cc2)cc1 (stereo not drawn)	-8	-6	·	-2	-4	-13	·
CCOc1cccc(NC(=O)/C(C#N)=C\c2cn(CC(=O)O)c3ccccc23)c1	-9	0	·	-8	-4	-12	·
O=C1CC(Sc2nnc(-c3ccccc3O)o2)C(=O)N1c1ccccc1 (stereo not drawn)	11	66*	-8	-2	-1	1	65*
O=c1oc2c3c4c(cc2c(C(F)(F)F)c1CCN1CCOCC1)CCCN4CCC3	0	53*	4	-6	0	10	24*
CC(C1SC(=S)NC1=O)C1SC(=S)NC1=O (stereo not drawn)	·	89*	·	·	·	·	51*
O=C(COC(=O)C1CC(=O)N(Cc2ccco2)C1)c1ccc(OC(=O)c2ccccc2)cc1 (stereo not drawn)	4	-3	1	-3	4	-2	·
Cc1cccc(C)c1NC(=O)COC(=O)c1c2c(nc3ccccc13)/C(=C\c1ccc3c(c1)OCO3)CCC2	-9	145*	-2	-13	-16	11	5
